Source: ChEMBL document CHEMBL4513216, “Probing the Open Global Health Chemical Diversity Library for Multistage-Active Starting Points for Next-Generation Antimalarials” (ACS Infect Dis, 2020)

Assay: Toxicity liver stage against HepG2, at 10uM
Type: cell-based
Set-up: test concentration 10 uM, cell line HepG2-A16-CD81EGFP
Settings: human, HepG2-A16-CD81EGFP cells; read-out: INHIBITION
Outline: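 Uninfected HepG2-A16-CD81EGFP cells, 3 × 10^3 per well, 1536-well, plated on prespotted compound at 10 μM final, parasite-free screening media added to match infected plates; puromycin 10 μM positive, DMSO 0.5% negative; run in parallel with 48 h PbLuc assay at 37 °C, 5% CO2; viability by CellTiter-Glo luminescence, normalized to controls.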

| SMILES | cytotoxicity at 10 µM |
| --- | --- |
| CCN(C1CCS(=O)(=O)C1)S(=O)(=O)c1cccc2cc(C)cnc12 (stereo not given) | -11% |
| OCc1ccc(OCC(F)(F)F)cc1 | -11.9% |
| O=C(C1CCOCC1)N1C[C@@H](F)[C@@H](OCc2nc3cc(F)ccc3[nH]2)C1 | -9.9% |
| CO[C@@H]1CN(C)S(=O)(=O)[C@@]12CCN(Cc1ccccc1)C2 | 3.02% |
| COCCOC(=O)N1CCN2C[C@@H](CO)[C@H](c3ccccc3)[C@H]2C1 | 3.44% |
| Cc1nc2oc(C(=O)N3CCOCC3)c(N)c2c2c1CCCC2 | -2.8% |
| COC(=O)CCC(=O)N(Cc1ccc2cc[nH]c2c1)C1CC1 | -3.4% |
| CC1CCN(C(=O)c2cn(-c3cc(N4CCOCC4)ncn3)cn2)CC1 | 1.75% |
| Cc1nn(C2CCS(=O)(=O)C2)c(C)c1CC(=O)NCc1ccccc1Cl (stereo not given) | -0.178% |
| COc1ccc(CN2CCO[C@H]3CN(C(C)=O)CC[C@H]3C2=O)cc1 | -138% |
| CS(=O)(=O)N1CC[C@@H]2OC(COCC(=O)N3CCCC3)CC[C@@H]21 (stereo not given in full) | 1.56% |
| COc1nn(C)c2c1CCCN(C(=O)c1ccc(C)c(F)c1)C2 | 8.21% |
| Cn1cc(C[C@H]2[C@H](O)CCN2C(=O)C2CCCC2)cn1 | -3.49% |
| CN(Cc1cn2c(n1)CN(C(=O)C1CCOCC1)CC2)Cc1ccco1 | -1.46% |
| C[C@H]1C(=O)NC[C@H]2CN(Cc3ccccc3)C[C@H]21 | 1.47% |
| O=C(NCCN1CCOCC1)c1ccn(COc2ccc(F)cc2)n1 | 6.17% |
| CCc1noc(C2CCCCN2C(=O)c2cccnc2)n1 (stereo not given) | 8.52% |
| CC(=O)N1CCCC(c2ccnc(Nc3cnccn3)c2)C1 (stereo not given) | 9.37% |
| CS(=O)(=O)c1cncnc1C1CCCN(C(=O)Nc2ccccc2F)C1 (stereo not given) | -0.675% |
| Cn1ncc(Cl)c1C(=O)N1CCC(c2nnsc2S(C)(=O)=O)CC1 | -4.7% |
| CN(C)S(=O)(=O)N1CCC(c2n[nH]cc2-c2ccnc(N)c2)C1 (stereo not given) | 8.81% |
| Cc1c[nH]nc1C1CCN(C(=O)Cn2cccn2)C1 (stereo not given) | 3.09% |
| CCc1ccccc1Nc1noc2c1CN(C(=O)C1CCCO1)CC2 (stereo not given) | -9.9% |
| CN1CCN(C(=O)C2CCN(c3cccnn3)CC2)CC1 | -0.353% |
| CNc1cccc(C2CCN(C(=O)c3cccnc3)CC2)n1 | -7.27% |
| CO[C@H]1CN(Cc2cc(F)ccc2F)CC[C@@]12CCCO2 | -8.49% |
| COc1ccccc1-c1cc(C(=O)N(C)C)c2cnn(C)c2n1 | 10.6% |
| CC(=O)c1sc(Nc2ccc(Cl)cn2)nc1C | 41.9% |

| SMILES | cytotoxicity at 10 µM |
| --- | --- |
| Cc1cc(-n2c(C)cn(CN(C)CC3CC3)c2=O)no1 | -2.95% |
| COCCC1(C(=O)NCCc2nncn2C2CC2)CCC1 | -9.22% |
| O=C(c1cscn1)N(CCCO)S(=O)(=O)c1cccs1 | -11.3% |
| O=C(Cc1ccon1)Nc1cncc(Br)c1O | 7.06% |
| Cc1nc(C)c(C(=O)N2Cc3cc(F)ccc3CC2C)o1 (stereo not given) | 6.07% |
| CCC(C)(NC(=O)CCN1CCOC1=O)C(=O)OC (stereo not given) | -16% |
| CC(C)C(=O)NCc1cc(Br)ccc1F | -3.98% |
| COC(=O)CCNC(=O)c1ccc(OCc2ccccc2)nc1 | 4.93% |
| CCS(=O)(=O)NCC(=O)NC1(C)CCc2ccccc2C1 (stereo not given) | 2.22% |
| OCCN(Cc1cccnc1)c1ccc(Br)cn1 | 21.4% |
| O=C(CN(Cc1cccc(F)c1)CC1CCCO1)N1CCCC1 (stereo not given) | -7.29% |
| Cc1cc(C)c(CNC(=O)N2CCC(N3CCNC3=O)CC2)c(C)c1 | -2.22% |
| CC(C)NC(=O)CCNC(=O)Nc1cnn(-c2ccccc2Cl)c1 | 1.75% |
| Cn1cccc1C(=O)OCCNC(=O)c1ccccc1 | 14.7% |
| CC(C)NC(=O)c1cccc(NC(=O)CCCc2nc(C(C)C)no2)c1 | 5.51% |
| COc1ccc(C(=O)Cn2cnnc2[S+](C)[O-])cc1Cl (stereo not given) | -8.17% |
| Cc1cccc(CNC2CCN(CCc3ccncc3)CC2)c1C | -9.04% |
| COc1ncccc1NC(=O)N1CCC(C(=O)NC(C)C)CC1 | -3.68% |
| Cc1nn(C)c(C)c1OCC(=O)NCc1cccc(CO)c1 | -7.73% |
| Cc1ccc(F)c2c1N(C(=O)c1cn(CC(=O)N(C)C)nn1)CCC2 | -9.17% |
| O=C(Nc1ccccc1)NC1CCN(C2CCOC2)CC1 (stereo not given) | 7.76% |
| Cc1[nH]ccc1C(=O)N(Cc1ccc(O)cc1)CC1CC1 | 6.99% |
| O=C(CC1CCCO1)NCCc1ccccc1Br (stereo not given) | 5.63% |
| CC(C)N1CCN(C(=O)c2ccccc2NCc2cccnc2)CC1 | -19.4% |
| CC(C)(NC(=O)c1cnc(-c2ccccc2F)s1)C(N)=O | 6.96% |
| COc1ccccc1-c1csc(NC(=O)N2CCN(C)CC2C)n1 (stereo not given) | -3.24% |
| O=C(CCCNC(=O)Nc1ccc(F)cc1F)Nc1cn[nH]c1 | 9.19% |
